Results on one compound are retold here after ChEMBL document CHEMBL1140884, “Oligodeoxyribonucleotide-based antagonists for Toll-like receptors 7 and 9” (2009).

For assay [1], the target named is T1, Toll-like receptor 9 (Mus musculus) (UniProt Q9EQU3).
T1 sequence (whole entry): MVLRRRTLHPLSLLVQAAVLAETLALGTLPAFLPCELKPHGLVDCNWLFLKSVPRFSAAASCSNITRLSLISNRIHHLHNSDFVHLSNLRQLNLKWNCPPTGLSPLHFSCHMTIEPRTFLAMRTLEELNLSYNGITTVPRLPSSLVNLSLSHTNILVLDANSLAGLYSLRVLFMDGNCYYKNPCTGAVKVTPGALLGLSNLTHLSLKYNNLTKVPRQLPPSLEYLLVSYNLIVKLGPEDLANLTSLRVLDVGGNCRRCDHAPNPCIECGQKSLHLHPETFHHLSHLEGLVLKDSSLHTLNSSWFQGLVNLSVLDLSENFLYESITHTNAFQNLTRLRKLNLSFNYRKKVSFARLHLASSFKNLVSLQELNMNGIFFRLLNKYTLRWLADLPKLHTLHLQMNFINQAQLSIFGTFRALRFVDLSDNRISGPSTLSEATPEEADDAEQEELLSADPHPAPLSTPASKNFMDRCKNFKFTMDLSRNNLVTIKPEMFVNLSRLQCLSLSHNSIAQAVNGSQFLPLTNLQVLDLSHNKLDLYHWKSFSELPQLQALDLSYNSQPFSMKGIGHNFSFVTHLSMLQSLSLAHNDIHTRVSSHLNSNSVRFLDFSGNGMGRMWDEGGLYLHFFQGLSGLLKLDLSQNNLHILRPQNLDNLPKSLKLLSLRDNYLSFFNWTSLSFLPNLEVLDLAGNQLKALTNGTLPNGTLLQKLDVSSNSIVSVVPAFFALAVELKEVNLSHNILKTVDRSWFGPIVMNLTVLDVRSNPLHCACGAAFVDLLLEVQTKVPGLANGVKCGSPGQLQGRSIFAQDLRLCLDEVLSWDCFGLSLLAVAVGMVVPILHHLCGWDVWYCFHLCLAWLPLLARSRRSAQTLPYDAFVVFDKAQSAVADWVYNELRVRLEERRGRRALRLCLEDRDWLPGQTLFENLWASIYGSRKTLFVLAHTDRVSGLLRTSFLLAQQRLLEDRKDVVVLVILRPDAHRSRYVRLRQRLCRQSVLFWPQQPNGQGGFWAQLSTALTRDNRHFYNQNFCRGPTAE
Description: Antagonist activity at TLR9 in mouse J774 cells assessed as inhibition of 5'-TCTGACRTTCT-X-TCTTRCAGTCT-3'-induced NF-kappaB activation pretreated for 1 hr. The class given is functional, cell-based. An outline of the steps:
(§1)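 J774 cells at 5×10^6 cells/well were preincubated with antagonist for 1 h. Agonist was then added: TLR9 agonist 1 µg/mL, an RNA-based TLR7/8 agonist, or LPS 100 ng/mL. Antagonist was used at 5–40 µg/mL or at the indicated agonist ratios. Nuclear extracts were taken 1 h after agonist and analysed by EMSA.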

Assay [2] concerns the target T1, Toll-like receptor 9 (Mus musculus). Put plainly: Antagonist activity at TLR9 in mouse J774 cells assessed as inhibition of LPS-induced NF-kappaB activation treated 1 hr before LPS induction. The class given is functional, cell-based. An outline of the steps:
as §1

Assay [3] shares this target. Put plainly: Antagonist activity at TLR9 in mouse J774 cells assessed as inhibition of 5'-TCTGACRTTCT-X-TCTTRCAGTCT-3'-induced NF-kappaB activation. The class given is functional, cell-based. In a few lines:
as §1

For assay [4] the target is unchanged. Put plainly: Antagonist activity at TLR9 in mouse J774 cells assessed as inhibition of 5'-TCTGACRTTCT-X-TCTTRCAGTCT-3'-induced NF-kappaB activation pretreated for 30 mins. The class given is functional, cell-based. An outline of the steps: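 J774 cells received antagonist at 5, 10 or 20 µg/mL either 30 min before, together with, or 30 min after TLR9 agonist (1 µg/mL). Nuclear extracts were prepared 1 h after agonist addition and NF-κB was assessed by EMSA.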

The subject of assay [5] is Mus musculus. Description: Inhibition of 5'-TCTGACRTTCT-X-TCTTRCAGTCT-3'-induced IL12 production in C57BL/6 mouse pretreated before up to 48 hrs of induction at 10 mg/kg, sc. The class given is functional, organism-based. Details: dose 10 mg/kg. An outline of the steps:
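C57BL/6 mice received antagonist or control 10 mg/kg sc, either with TLR9 agonist 0.25 mg/kg sc or up to 48 h before it. Serum IL-12 was measured 2 h after agonist. Two or three independent experiments; mean ± SEM, Student's t test versus PBS.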

The test system of assay [6] is Mus musculus. Description: Inhibition of 5'-TCTGACRTTCT-X-TCTTRCAGTCT-3'-induced IP10 production in C57BL/6 mouse treated 72 hrs before induction at 10 mg/kg, sc. Conditions: C57BL/6, sc, route subcutaneous. The class given is functional. In a few lines: (§2)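 Female C57BL/6 mice (n=3) received antagonist 10 mg/kg sc in the right flank. After 72 h, TLR9 agonist 0.25 mg/kg sc was given in the left flank. Serum was taken 2 h after agonist and cytokines/chemokines were measured by Luminex multiplex assay. Representative of at least three experiments.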

Assay [7] deals with Mus musculus. Put plainly: Inhibition of 5'-TCTGACRTTCT-X-TCTTRCAGTCT-3'-induced IL6 production in C57BL/6 mouse treated 72 hrs before induction at 10 mg/kg, sc. The class given is functional. Conditions: C57BL/6, sc, route subcutaneous. An outline of the steps:
as §2

Assay [8] has as its system Mus musculus. Put plainly: Inhibition of 5'-UGCUGUUCUG-X-GUCUUGUCGU-5'-induced IL12 production in C57BL/6 mouse treated 72 hrs before induction at 10 mg/kg, sc. The class given is functional. Conditions: C57BL/6, sc, route subcutaneous. An outline of the steps: (§3)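 Female C57BL/6 mice, 6-8 weeks, n = 3, given antagonist 10 mg/kg sc in the right flank. After 72 h, agonist given sc in the left flank: TLR7/8 RNA agonist at 50 mg/kg or TLR9 agonist at 0.25 mg/kg. Serum collected 2 h after agonist by retro-orbital bleeding; cytokines/chemokines by mouse 20-plex Luminex bead assay.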

The test system of assay [9] is Mus musculus. Description: Inhibition of 5'-UGCUGUUCUG-X-GUCUUGUCGU-5'-induced IP10 production in C57BL/6 mouse treated 72 hrs before induction at 10 mg/kg, sc. The class given is functional. Conditions: C57BL/6, sc, route subcutaneous. In a few lines:
as §3

Assay [10] deals with Mus musculus. Put plainly: Inhibition of 5'-UGCUGUUCUG-X-GUCUUGUCGU-5'-induced MCP1 production in C57BL/6 mouse treated 72 hrs before induction at 10 mg/kg, sc. The note with it: C57BL/6, sc, route subcutaneous. The class given is functional. An outline of the steps:
as §3

The subject of assay [11] is Mus musculus. Description: Inhibition of 5'-UGCUGUUCUG-X-GUCUUGUCGU-5'-induced MIG production in C57BL/6 mouse treated 72 hrs before induction at 10 mg/kg, sc. The class given is functional. The note with it: C57BL/6, sc, route subcutaneous. In a few lines:
as §3

For assay [12], the target named is T1, Toll-like receptor 9 (Mus musculus). Put plainly: Antagonist activity at TLR9 in mouse J774 cells assessed as inhibition of 5'-TCTGACRTTCT-X-TCTTRCAGTCT-3'-induced NF-kappaB activation pretreated for 1 hr in presence of increasing levels of 5'-TCTGACRTTCT-X-TCTTRCAGTCT-3'. The class given is functional, cell-based. An outline of the steps: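 Reversibility test: J774 cells were stimulated with varying doses of TLR9 agonist, with or without a fixed 10 µg/mL antagonist, for 1 h. Nuclear extracts were analysed for NF-κB by EMSA.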

For assay [13] the target is unchanged. Put plainly: Antagonist activity in mouse J774 cells assessed as inhibition of 5'-UGCUGUUCUG-X-GUCUUGUCGU-5'-induced NF-kappaB activation.

Molecules are shown by their SMILES. The source made the active and inactive calls. The rule behind the calls is not given here.

What is called inhibition in vivo is the relative decrease from the control value, in per cent. As for `CO[C@@H]1[C@H](OP(=O)(S)OC[C@H]2O[C@@H](n3ccc(N)nc3=O)C[C@@H]2OP(=O)(S)OC[C@H]2O[C@@H](n3ccc4c(=O)[nH]c(N)nc43)C[C@@H]2OP(=O)(S)OC[C@H]2O[C@@H](n3cc(C)c(=O)[nH]c3=O)C[C@@H]2OP(=O)(S)OC[C@H]2O[C@@H](n3cc(C)c(=O)[nH]c3=O)C[C@@H]2OP(=O)(S)OC[C@H]2O[C@@H](n3ccc(N)nc3=O)C[C@@H]2OP(=O)(S)OC[C@H]2O[C@@H](n3cc(C)c(=O)[nH]c3=O)C[C@@H]2OP(=O)(S)OC[C@H]2O[C@@H](n3ccc(N)nc3=O)C[C@@H]2OP(=O)(S)OC[C@H]2O[C@@H](n3cc(C)c(=O)[nH]c3=O)C[C@@H]2OP(=O)(S)OC[C@H]2O[C@@H](n3cnc4c(=O)[nH]c(N)nc43)C[C@@H]2OP(=O)(S)OC[C@H]2O[C@@H](n3cc(C)c(=O)[nH]c3=O)C[C@@H]2O)[C@@H](COP(=O)(S)O[C@H]2[C@@H](OC)[C@H](n3cnc4c(=O)[nH]c(N)nc43)O[C@@H]2COP(=O)(S)O[C@H]2C[C@H](n3cc(C)c(=O)[nH]c3=O)O[C@@H]2COP(=O)(S)O[C@H]2C[C@H](n3ccc(N)nc3=O)O[C@@H]2COP(=O)(S)O[C@H]2C[C@H](n3cc(C)c(=O)[nH]c3=O)O[C@@H]2COP(=O)(S)O[C@H]2C[C@H](n3cnc4c(N)ncnc43)O[C@@H]2COP(=O)(S)O[C@H]2C[C@H](n3cc(C)c(=O)[nH]c3=O)O[C@@H]2COP(=O)(S)O[C@@H]2C[C@@H](n3ccc(N)nc3=O)O[C@H]2CO)O[C@H]1n1cnc2c(N)ncnc21` (stereo partly drawn), the Activity result in assay [1] and in assay [13] was “Dose-dependent effect” each time. Further, the outcome in [2] and in [12] was inactive. For the same compound, the result (in [3]; in [4]; in the assay on Mus musculus [5]) was Active. Besides, the inhibition in vivo at 10 mg/kg with Mus musculus [6], in the assay on Mus musculus [7], with Mus musculus [8], in the assay with Mus musculus [9], in the assay on Mus musculus [10] and with Mus musculus [11] was ≥ 50% throughout.
